Bioassay records (PubChem)
Rows were chosen to be rich in hits. Some 2.3% of all compounds tested hit in one or more screens of this group.
CSN inh = inhibitors of CSN-mediated cullin deneddylation, primary screen, biochemical, fluorescence polarization, uHTS; COP9 signalosome complex subunit 5 (Homo sapiens), Q92905; Purified CSN, SCF-Nedd8-OG deneddylation; inhibition, % at 12.5 µM; 360,000 tested, 0.38% active; AID 651999, 2013;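 active = pattern-corrected inhibition above about 35%, with an unprinted fluorescence ratio check between 0.5 and 1.5, limit read from the data, passing the limit was not always enough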;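 note: 0% = enzyme with substrate and 100% = substrate without enzyme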
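Material: human Csn5 produced in HEK293T cells; Input: enzyme 0.24 nM; Reagent: SCFSkp2-Nedd8OG substrate at 10 nM final; Dosing: 12.5 µM compound; Incubation: 90 min reaction at room temperature; Detection: fluorescence polarization of the substrate; Evaluation: % inhibition of substrate cleavage by Csn5; Control set: substrate-only high control, full reaction low control.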
TPT1 inhibitor = Candida albicans TPT1 enzyme inhibitors, primary screen, biochemical, fluorescence polarization; tRNA 2'-phosphotransferase TPT1 (Candida albicans SC5314); recombinant caTPT1, FP RNA substrate dephosphorylation; inhibition, % at 5 µM; 300,000 tested, 0.81% active; AID 1962, 2009;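 active = inhibition above the mean of all tested compounds plus 3 SD, set per screening campaign, cut at about 24% in these data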;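 note: plate controls were DMSO alone for no effect and ferristatin control at 100 nM for full effect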
HNF4A DNA FP = change in binding of human HNF4A to DNA, primary screen, biochemical, fluorescence polarization, FITC-DNA; Hepatocyte nuclear factor 4-alpha (Homo sapiens), P41235; 360,000 tested, 0.3% active; 1 h; activity change, % at 10 µM; in the data active = activity change above about 30%, passing the limit was not always enough
Rpn11 inh = Rpn11 (PSMD14) deubiquitinase inhibitors, primary screen, biochemical, fluorescence polarization, uHTS; 26S proteasome non-ATPase regulatory subunit 14 (Homo sapiens), O00487; human 26S proteasome, Ub4-pepOG fluorescence polarization; 20S core pre-blocked with epoxomicin; inhibition, % at 20 µM; 360,000 tested, 0.59% active;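 active = inhibition at 20 µM, scaled to each plate's controls, above about 33%, limit read from the data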
Myeloid diff 2 = induction of myeloid progenitor differentiation, primary screen, cell-based, flow cytometry, MLPCN library. ER-HoxA9 myeloid progenitors, lysozyme-GFP differentiation. calls only at 10 µM. 360,000 tested, 1% active;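 active = normalized GFP-positive differentiation at or above the plate's own cutoff, the solvent-only control mean plus 3 SD; inconclusive = no clear call, values can overlap the other calls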;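 note: cells exposed to compound for four days before flow analysis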
caTPT1 confirm = Candida albicans TPT1 inhibitors, confirmation, biochemical, fluorescence polarization, triplicate; recombinant caTPT1, RNase T1 coupled; shares compounds with TPT1 inhibitor; AID 2149, 2009; inhibition, % at 5 µM; 2,400 tested, 74% active;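 active = inhibition above the primary screen limit, the mean inhibition of all tested compounds plus 3 SD, cut at about 25% in these data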
RNase T1 inh = RNase T1 inhibitors, counter-screen for TPT1 inhibitor project, biochemical, fluorescence polarization; RNase T1 cleavage, 1536-well; shares compounds with TPT1 inhibitor; inhibition, % at 5 µM; 2,400 tested, 83% active;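 active = inhibition above the solvent-only control well mean plus 3 SD, limit set per screening run, cut at about 23% in these data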;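 note: plate controls were DMSO wells with enzyme for no effect and wells without RNase T1 for full effect; inhibitors block cleavage so intact labeled substrate keeps polarization high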
Target sequence (P00651 whole entry, looked up): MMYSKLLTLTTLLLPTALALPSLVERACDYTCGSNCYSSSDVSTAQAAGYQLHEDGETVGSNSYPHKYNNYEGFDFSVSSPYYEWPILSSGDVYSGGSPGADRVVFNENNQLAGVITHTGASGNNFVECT
Rpn11 inh conf = Rpn11 (PSMD14) deubiquitinase inhibitors, confirmation, biochemical, fluorescence polarization, single concentration; shares compounds with Rpn11 inh; purified human 26S proteasome, Ub4-pepOG fluorescence polarization; proteasome pretreated with epoxomicin; inhibition, % at 20 µM; 1,900 tested, 29% active; AID 602318, 2012
MMP-2 counter-1 = MMP-2 enzyme inhibition, confirmation, counter-screen for RPN11 inhibitor project, biochemical, fluorescence, single concentration; shares compounds with Rpn11 inh; recombinant MMP-2, FRET peptide cleavage fluorescence; inhibition, % at 20 µM; 1,900 tested, 4% active; AID 602330, 2012;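 note: human MMP-2 activated beforehand with APMA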
Thrombin FP = bovine thrombin protease inhibition, confirmation, counter-screen for Rpn11 inhibitor project, biochemical, fluorescence polarization, single concentration; bovine thrombin cleavage of Ub4-pepOG; inhibition, % at 20 µM; shares compounds with Rpn11 inh; AID 602333, 2012; 1,900 tested, 13% active;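 active = mean inhibition at least 40% at 20 µM, or signal 3 deviations below plate average, so some actives read negative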;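 note: plate controls were thrombin with DMSO for no effect and buffer wells lacking thrombin for full effect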
Target sequence (P00735 whole entry, looked up): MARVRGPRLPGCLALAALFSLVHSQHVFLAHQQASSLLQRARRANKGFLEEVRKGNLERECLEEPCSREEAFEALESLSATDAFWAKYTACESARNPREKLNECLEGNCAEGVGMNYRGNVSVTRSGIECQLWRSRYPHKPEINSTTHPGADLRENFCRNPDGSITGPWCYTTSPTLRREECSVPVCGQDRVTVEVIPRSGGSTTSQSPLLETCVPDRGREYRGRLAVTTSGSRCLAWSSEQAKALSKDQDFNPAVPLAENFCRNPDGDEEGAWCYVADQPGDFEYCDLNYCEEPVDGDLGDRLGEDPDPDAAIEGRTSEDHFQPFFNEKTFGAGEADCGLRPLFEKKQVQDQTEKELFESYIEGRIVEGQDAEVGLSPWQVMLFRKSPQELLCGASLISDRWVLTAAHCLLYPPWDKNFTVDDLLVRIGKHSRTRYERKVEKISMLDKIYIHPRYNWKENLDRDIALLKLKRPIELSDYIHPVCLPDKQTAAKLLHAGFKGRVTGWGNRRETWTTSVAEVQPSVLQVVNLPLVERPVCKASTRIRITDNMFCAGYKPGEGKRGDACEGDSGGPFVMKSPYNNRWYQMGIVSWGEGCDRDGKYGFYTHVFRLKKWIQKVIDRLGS
Myeloid diff = inducers of myeloid progenitor differentiation, confirmation, cell-based, GFP/Mac1 flow cytometry, cherry pick 01. ER-HoxA9 myeloid progenitors, GFP/Mac1 double-positive flow. calls only. AID 651706, 2012. 2,300 tested, 2% active. shares compounds with Myeloid diff 2;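 active = share of green or green-and-red cells above 9 and 9% in run 1 or 4 and 3% in run 2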
GFP autofluor = flagged as fluorescent in myeloid differentiation counter-screen; shares compounds with Myeloid diff 2; AID 651707; fluorescence response, % (concentration not given with the values); 2,300 tested, 7.4% active; ER-HoxA9 myeloid progenitors, no estrogen, GFP autofluorescence flow cytometry; vehicle wells 0%, positive control 100%;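 active = over 5% cells positive for green fluorescent reporter, or over 2% positive for both it and APC stain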;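 note: range taken on the double positive population between DMSO and positive control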
CSN deneddyl val = Csn5 deneddylation inhibitors, confirmation, biochemical, fluorescence polarization, single concentration, SCF-Nedd8OG substrate. 540 tested, 62% active. Csn5 deneddylation of SCF-Nedd8OG, 90 min. shares compounds with CSN inh. inhibition, % at 16.6 µM; in the data active = inhibition above about 50%;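 note: 0% = DMSO with enzyme and 100% = no enzyme wells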
MMP-2 counter-2 = MMP-2 protease inhibition counter-screen, confirmation, counter-screen for CSN deneddylation inhibitor project, biochemical, fluorescence, single concentration; recombinant MMP-2, FRET substrate fluorescence, 60 min; 540 tested, 33% active; inhibition, % at 16.6 µM; AID 720655, 2013; shares compounds with CSN inh;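 active = corrected plate-normalized z-score of 5 or more, or -5 or less, or inhibition of 15% or more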;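 note: plate controls were DMSO wells with enzyme for no effect and buffer wells lacking MMP-2 for full effect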
Thrombin counter = counter-screen for CSN deneddylation inhibitors: bovine thrombin inhibition. bovine thrombin cleavage of Ub4-pepOG, fluorescence polarization. inhibition, % at 16.6 µM. 540 tested, 49% active. AID 720656. shares compounds with CSN inh;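 active = inhibition at or above a set limit, with a fluorescence interference ratio between 0.5 and a set maximum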
* hit, by the source's call; i = inactive; u = inconclusive; x = no result given; + = active, no number. Cut-off read from the data, not from the text of the source, unless noted: active = inhibition above about 40%; inactive = the rest.

SMILES	CSN inh	TPT1 inhibitor	HNF4A DNA FP	Rpn11 inh	Myeloid diff 2	caTPT1 confirm	RNase T1 inh	Myeloid diff	GFP autofluor	others
COc1cc(C)ccc1OCc1cc(C(=O)N2CCC(c3ccc(F)cc3)C2)no1 (stereo not drawn)	1	2	1	7	i	x	x	x	x
N=C1/C(=C\c2ccc(-c3cccc(C(=O)O)c3)o2)C(=O)N=C2SC=C(c3ccccc3)N12	64*	66*	-6	108*	i	82*	92*	x	x	Rpn11 inh conf=149*;MMP-2 counter-1=27;Thrombin FP=51*;MMP-2 counter-2=16*;Thrombin counter=29*
COc1cc2cc3c(N)c(C(=O)Nc4sc(C)c(C)c4C#N)sc3nc2cc1OC	74*	36*	15	84*	i	39*	49*	x	x	Rpn11 inh conf=48*;MMP-2 counter-1=6;Thrombin FP=31;CSN deneddyl val=82*;MMP-2 counter-2=1;Thrombin counter=10
COc1ccc(OCc2nnc(SCC(=O)N3C(C)CCCC3C)o2)cc1 (stereo not drawn)	-3	-1	0	0	i	x	x	x	x
COc1ccc(/C=C(/C(=O)c2ccc(Cl)cc2Cl)n2cncn2)cc1	4	0	-2	3	i	x	x	x	x
Cc1cc(/C=C2\SC(=S)NC2=O)c(C)n1-c1cccc(O)c1	66*	90*	97*	x	i	85*	98*	x	x	CSN deneddyl val=37;MMP-2 counter-2=19*;Thrombin counter=66*
CC(C)NC(=O)c1sc2nc(-c3cccs3)cc(-c3cccs3)c2c1N	x	10	x	x	x	x	x	x	x
Cc1ccc(-n2cccc2/C=C2/C(=N)N3C(=NC2=O)SN=C3S(C)(=O)=O)cc1Cl	59*	32*	25	168*	u	35*	48*	x	x	Rpn11 inh conf=160*;MMP-2 counter-1=-7;Thrombin FP=109*;CSN deneddyl val=0;MMP-2 counter-2=9;Thrombin counter=39*
COc1ccc(/C=N/N2C(=O)CSC2=S)cc1Br	58*	38*	61*	x	i	62*	70*	x	x	CSN deneddyl val=51*;MMP-2 counter-2=5;Thrombin counter=54*
Cc1ccc(NC(=O)CN(C)Cc2cc(=O)n3ccsc3n2)cc1	0	7	-4	3	i	x	x	i	1
COc1ccccc1Nc1nc2ccc(C)cc2n2cnnc12	5	0	13	10	i	x	x	x	x
N#C/C(=C\c1ccc(O)cc1)c1nc2ccccc2o1	48*	102*	57*	x	i	114*	116*	x	x	CSN deneddyl val=114*;MMP-2 counter-2=-13;Thrombin counter=39*
Cc1c(N2C(=O)/C(=C\c3ccc(N(C)C)cc3)N(C)C2=S)c(=O)n(-c2ccccc2)n1C	75*	150*	44*	x	i	132*	133*	x	x	CSN deneddyl val=85*;MMP-2 counter-2=-7;Thrombin counter=68*
COC1=CC(=Cc2c(N)n3nc(CC(=O)N4CCCCC4)sc3nc2=O)C=C(OC)C1=O	78*	31*	38*	x	+	112*	110*	x	x	CSN deneddyl val=34;MMP-2 counter-2=-11;Thrombin counter=74*
CC(C)OC(=O)CN1C(=O)S/C(=C/c2ccc(N3CCCCC3)o2)C1=O	51*	180*	9	x	i	+	179*	x	x	CSN deneddyl val=73*;MMP-2 counter-2=-114*;Thrombin counter=-73
NC(=S)c1cc2cc(Br)ccc2oc1=O	-7	-4	1	0	i	x	x	x	x
CCN1/C(=C/c2cc[n+](CCCS(=O)(=O)[O-])c3ccccc23)Sc2ccccc21	14	48*	28	22	+	37*	52*	i	14*
CCOc1ccc(CCNS(=O)(=O)c2ccc3c(c2)NC(=O)CO3)cc1OCC	2	2	2	-1	i	x	x	x	x
Cc1cccc(C)c1NC(=O)C1(C)CSCC(=O)N1CCOc1ccccc1 (stereo not drawn)	1	x	8	x	i	x	x	i	0
CCN1C(=S)SC(=O)C1=C1C=C(C)N(CCO)C(C)=C1	-5	38*	0	11	i	53*	62*	i	0
CC(C)C(NC(=O)C(NC(=O)C1OC2OC(C)(C)OC2C2OC(C)(C)OC12)C(C)C)C(=O)O (stereo not drawn)	3	1	1	1	i	x	x	x	x
COc1ccc(Cn2nnnc2C(c2cccnc2)N2CCN(c3ccc(O)cc3)CC2)cc1 (stereo not drawn)	-9	2	0	-2	i	x	x	i	5
Cc1cc(/C=C2\SC(=S)N(C)C2=O)c(C)n1-c1ccc(O)cc1	51*	120*	79*	x	i	129*	129*	x	x	CSN deneddyl val=181*;MMP-2 counter-2=5;Thrombin counter=62*
CCO[C@@H]1OC(C(=O)NCc2ccccc2)=C[C@H](c2csc3ccccc23)[C@H]1CCCO	0	0	-2	13	i	x	x	i	0
CC1CCCCC1NC(=O)CN1CCC(NC(=O)C(C)(C)C)CC1 (stereo not drawn)	0	x	-2	-6	i	x	x	x	x
CC1CC(O)C2C3(C)CCCC2(COC3=O)C12CCC1(CCOC1=O)O2 (stereo not drawn)	-1	x	0	4	i	x	x	x	x
CCc1ccc(/C=C/c2c[nH]c3ccccc23)[n+](CC)c1	1	31*	17	50*	+	29*	38*	i	7.0*	Rpn11 inh conf=27;MMP-2 counter-1=-23;Thrombin FP=43*
